In ChEMBL document CHEMBL4819122, “Novel 4-(piperazin-1-yl)quinolin-2(1H)-one bearing thiazoles with antiproliferative activity through VEGFR-2-TK inhibition” (Bioorg Med Chem, 2021):
Active and inactive are the calls of the source. The calls are words filed in the database; no cut-off is given here.

How the values were obtained:
DU-145 = assay: Cytotoxicity against human DU-145 assessed as growth inhibition at 10 uM by NCI protocol relative to control; format: functional; conditions: read-out: GI
In short: (§1)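 Run by NCI as a single-dose screen at 10 μM across the sixty-cell-line panel, which covers nine human tumour tissue types. The read-out is percent growth inhibition of treated cells relative to untreated cells.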

SNB-75 = assay: Cytotoxicity against human SNB-75 assessed as growth inhibition at 10 uM by NCI protocol relative to control; format: functional; conditions: read-out: GI
In short: (§2)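 Run by the NCI under its standard protocol: one dose of 10 μM against a sixty-line panel from nine human tumour tissues. Result given as percent growth inhibition of treated cells relative to untreated cells.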

HCT-15 = assay: Cytotoxicity against human HCT-15 assessed as growth inhibition at 10 uM by NCI protocol relative to control; format: functional; conditions: read-out: GI; in short: as §1
PC-3 = assay: Cytotoxicity against human PC3 assessed as growth inhibition at 10 uM by NCI protocol relative to control; format: functional; conditions: read-out: GI; in short: as §1
T47D [1] = assay: Cytotoxicity against human T47D cells assessed as reduction in cell viability after 3 hrs by MTT assay
SF-295 = assay: Cytotoxicity against human SF-295 assessed as growth inhibition at 10 uM by NCI protocol relative to control; format: functional; conditions: read-out: GI; in short: as §1
BT-549 = assay: Cytotoxicity against human BT-549 assessed as growth inhibition at 10 uM by NCI protocol relative to control; format: functional; conditions: read-out: GI; in short: as §1
MOLT-4 = assay: Cytotoxicity against human MOLT-4 assessed as growth inhibition at 10 uM by NCI protocol relative to control; format: functional; conditions: read-out: GI; in short: as §1
UACC-62 = assay: Cytotoxicity against human UACC-62 assessed as growth inhibition at 10 uM by NCI protocol relative to control; format: functional; conditions: read-out: GI; in short: as §2
CCRF-CEM = assay: Cytotoxicity against human CCRF-CEM assessed as growth inhibition at 10 uM by NCI protocol relative to control; format: functional; conditions: read-out: GI; in short: as §1
Hs-578T = assay: Cytotoxicity against human HS 578T assessed as growth inhibition at 10 uM by NCI protocol relative to control; format: functional; conditions: read-out: GI; in short: as §1
SR = assay: Cytotoxicity against human SR assessed as growth inhibition at 10 uM by NCI protocol relative to control; format: functional; conditions: read-out: GI; in short: as §2
HCC 2998 = assay: Cytotoxicity against human HCC-2998 assessed as growth inhibition at 10 uM by NCI protocol relative to control; format: functional; conditions: read-out: GI; in short: as §1
786-0 = assay: Cytotoxicity against human 786-0 assessed as growth inhibition at 10 uM by NCI protocol relative to control; format: functional; conditions: read-out: GI; in short: as §1
SK-MEL-5 = assay: Cytotoxicity against human SK-MEL-5 assessed as growth inhibition at 10 uM by NCI protocol relative to control; format: functional; conditions: read-out: GI; in short: as §1
UO-31 = assay: Cytotoxicity against human UO31 assessed as growth inhibition at 10 uM by NCI protocol relative to control; format: functional; conditions: read-out: GI; in short: as §2
SK-MEL-28 = assay: Cytotoxicity against human SK-MEL-28 assessed as growth inhibition at 10 uM by NCI protocol relative to control; format: functional; conditions: read-out: GI; in short: as §1
MDA-MB-435 = assay: Cytotoxicity against human MDA-MB-435 assessed as growth inhibition at 10 uM by NCI protocol relative to control; format: functional, cell-based; in short: as §1
SF-539 = assay: Cytotoxicity against human […] assessed as growth inhibition at 10 uM by NCI protocol relative to control; format: functional; conditions: read-out: GI; in short: as §1
M14 = assay: Cytotoxicity against human M14 assessed as growth inhibition at 10 uM by NCI protocol relative to control; format: functional; conditions: read-out: GI; in short: as §1
T47D [2] = assay: Cytotoxicity against human T-47D assessed as growth inhibition at 10 uM by NCI protocol relative to control; format: functional; conditions: read-out: GI; in short: as §2
Malme-3M = assay: Cytotoxicity against human MALME-3M assessed as growth inhibition at 10 uM by NCI protocol relative to control; format: functional; conditions: read-out: GI; in short: as §1
TK-10 = assay: Cytotoxicity against human TK-10 assessed as growth inhibition at 10 uM by NCI protocol relative to control; format: functional; conditions: read-out: GI; in short: as §2
MDA-MB-468 = assay: Cytotoxicity against human MDA-MB-468 assessed as growth inhibition at 10 uM by NCI protocol relative to control; format: functional; conditions: read-out: GI; in short: as §1
K562 = assay: Cytotoxicity against human K-562 assessed as growth inhibition at 10 uM by NCI protocol relative to control; format: functional; conditions: read-out: GI; in short: as §1
RPMI-8226 = assay: Cytotoxicity against human RPMI-8226 assessed as growth inhibition at 10 uM by NCI protocol relative to control; format: functional; conditions: read-out: GI; in short: as §1
NCI-H522 = assay: Cytotoxicity against human NCI-H522 assessed as growth inhibition at 10 uM by NCI protocol relative to control; format: functional; conditions: read-out: GI; in short: as §1
NCI-H322M = assay: Cytotoxicity against human NCI-H322M assessed as growth inhibition at 10 uM by NCI protocol relative to control; format: functional; conditions: read-out: GI; in short: as §1
MDA-MB-231 = assay: Cytotoxicity against human MDA-MB-231 assessed as growth inhibition at 10 uM by NCI protocol relative to control; format: functional; conditions: read-out: GI; in short: as §1
LOX IMVI = assay: Cytotoxicity against human LOX IMVI assessed as growth inhibition at 10 uM by NCI protocol relative to control; format: functional; conditions: read-out: GI; in short: as §1
OVCAR-4 = assay: Cytotoxicity against human OVCAR-4 assessed as growth inhibition at 10 uM by NCI protocol relative to control; format: functional; conditions: read-out: GI; in short: as §1
NCI-H460 = assay: Cytotoxicity against human NCI-H460 assessed as growth inhibition at 10 uM by NCI protocol relative to control; format: functional; conditions: read-out: GI; in short: as §1
SNB-19 = assay: Cytotoxicity against human SNB-19 assessed as growth inhibition at 10 uM by NCI protocol relative to control; format: functional; conditions: read-out: GI; in short: as §2
EKVX = assay: Cytotoxicity against human EKVX assessed as growth inhibition at 10 uM by NCI protocol relative to control; format: functional; conditions: read-out: GI; in short: as §1
HL-60 = assay: Cytotoxicity against human HL60 assessed as growth inhibition at 10 uM by NCI protocol relative to control; format: functional; conditions: read-out: GI; in short: as §1
SN12C = assay: Cytotoxicity against human SN12C assessed as growth inhibition at 10 uM by NCI protocol relative to control; format: functional; conditions: read-out: GI; in short: as §2
A549 = assay: Cytotoxicity against human A549 assessed as growth inhibition at 10 uM by NCI protocol relative to control; format: functional; conditions: read-out: GI; in short: as §1
IGROV-1 = assay: Cytotoxicity against human IGROVI assessed as growth inhibition at 10 uM by NCI protocol relative to control; format: functional; conditions: read-out: GI; in short: as §1
HCT-116 = assay: Cytotoxicity against human HCT-116 assessed as growth inhibition at 10 uM by NCI protocol relative to control; format: functional; conditions: read-out: GI; in short: as §1
RXF 393 = assay: Cytotoxicity against human RXF 393 assessed as growth inhibition at 10 uM by NCI protocol relative to control; format: functional; conditions: read-out: GI; in short: as §1
UACC-257 = assay: Cytotoxicity against human UACC-257 assessed as growth inhibition at 10 uM by NCI protocol relative to control; format: functional; conditions: read-out: GI; in short: as §2
SW-620 = assay: Cytotoxicity against human SW-620 assessed as growth inhibition at 10 uM by NCI protocol relative to control; format: functional; conditions: read-out: GI; in short: as §2
A498 = assay: Cytotoxicity against human A498 assessed as growth inhibition at 10 uM by NCI protocol relative to control; format: functional; conditions: read-out: GI; in short: as §1
NCI/ADR-RES = assay: Cytotoxicity against human NCl/ADR-RES assessed as growth inhibition at 10 uM by NCI protocol relative to control; format: functional; conditions: read-out: GI; in short: as §1
OVCAR-8 = assay: Cytotoxicity against human OVCAR-8 assessed as growth inhibition at 10 uM by NCI protocol relative to control; format: functional; conditions: read-out: GI; in short: as §1
NCI-H23 = assay: Cytotoxicity against human NCI-H23 assessed as growth inhibition at 10 uM by NCI protocol relative to control; format: functional; conditions: read-out: GI; in short: as §1
MCF7 = assay: Cytotoxicity against human MCF7 assessed as growth inhibition at 10 uM by NCI protocol relative to control; format: functional; conditions: read-out: GI; in short: as §1
HOP-92 = assay: Cytotoxicity against human HOP-92 assessed as growth inhibition at 10 uM by NCI protocol relative to control; format: functional; conditions: read-out: GI; in short: as §1
ACHN = assay: Cytotoxicity against human ACHN assessed as growth inhibition at 10 uM by NCI protocol relative to control; format: functional; conditions: read-out: GI; in short: as §1
U-251 = assay: Cytotoxicity against human U251 assessed as growth inhibition at 10 uM by NCI protocol relative to control; format: functional; conditions: read-out: GI; in short: as §2
HT-29 = assay: Cytotoxicity against human HT29 assessed as growth inhibition at 10 uM by NCI protocol relative to control; format: functional; conditions: read-out: GI; in short: as §1
SK-OV-3 = assay: Cytotoxicity against human SK-OV-3 assessed as growth inhibition at 10 uM by NCI protocol relative to control; format: functional; conditions: read-out: GI; in short: as §1
CAKI-1 = assay: Cytotoxicity against human Caki1 assessed as growth inhibition at 10 uM by NCI protocol relative to control; format: functional; conditions: read-out: GI; in short: as §1

COc1ccc(-c2csc(NC(=O)CN3CCN(c4cc(=O)[nH]c5ccc(F)cc45)CC3)n2)cc1
inhibition of growth at 10 µM (DU-145): 40% | inhibition of growth at 10 µM (SNB-75): 23.9% | inhibition of growth at 10 µM (HCT-15): 26.6% | inhibition of growth at 10 µM (PC-3): 35.8% | IC50 (T47D [1]): 16.9 µM | inhibition of growth at 10 µM (SF-295): 17.5% | inhibition of growth at 10 µM (BT-549): 18.6% | inhibition of growth at 10 µM (MOLT-4): 46.7% | inhibition of growth at 10 µM (UACC-62): 28.1% | inhibition of growth at 10 µM (CCRF-CEM): 29.8% | inhibition of growth at 10 µM (Hs-578T): 32.9% | inhibition of growth at 10 µM (SR): 34.7% | inhibition of growth at 10 µM (HCC 2998): 15.8% | inhibition of growth at 10 µM (786-0): 19.3% | inhibition of growth at 10 µM (SK-MEL-5): 25.4% | inhibition of growth at 10 µM (UO-31): 24.9% | inhibition of growth at 10 µM (SK-MEL-28): 13.7% | growth inhibition (GI) (MDA-MB-435): inactive | inhibition of growth at 10 µM (SF-539): 30.5% | inhibition of growth at 10 µM (M14): 19.2% | inhibition of growth at 10 µM (T47D [2]): 69.2% | inhibition of growth at 10 µM (Malme-3M): 33.6% | inhibition of growth at 10 µM (TK-10): 31.8% | inhibition of growth at 10 µM (MDA-MB-468): 32% | inhibition of growth at 10 µM (K562): 30.1% | inhibition of growth at 10 µM (RPMI-8226): 40.9% | inhibition of growth at 10 µM (NCI-H522): 21.6% | inhibition of growth at 10 µM (NCI-H322M): 12.6% | inhibition of growth at 10 µM (MDA-MB-231): 24.5% | inhibition of growth at 10 µM (LOX IMVI): 20.8% | inhibition of growth at 10 µM (OVCAR-4): 25.1% | inhibition of growth at 10 µM (NCI-H460): 12.5% | inhibition of growth at 10 µM (SNB-19): 15.3% | inhibition of growth at 10 µM (EKVX): 24.9% | inhibition of growth at 10 µM (HL-60): 23.5% | inhibition of growth at 10 µM (SN12C): 29.1% | inhibition of growth at 10 µM (A549): 29.5% | inhibition of growth at 10 µM (IGROV-1): 45.6% | inhibition of growth at 10 µM (HCT-116): 15.9% | inhibition of growth at 10 µM (RXF 393): 20.3% | inhibition of growth at 10 µM (UACC-257): 14.5% | inhibition of growth at 10 µM (SW-620): 34.6% | inhibition of growth at 10 µM (A498): 49.9% | inhibition of growth at 10 µM (NCI/ADR-RES): 20.5% | inhibition of growth at 10 µM (OVCAR-8): 17.2% | inhibition of growth at 10 µM (NCI-H23): 16.6% | inhibition of growth at 10 µM (MCF7): 28.4% | inhibition of growth at 10 µM (HOP-92): 25.4% | inhibition of growth at 10 µM (ACHN): 27.7% | inhibition of growth at 10 µM (U-251): 30.3% | inhibition of growth at 10 µM (HT-29): 22.1% | inhibition of growth at 10 µM (SK-OV-3): 10.4% | inhibition of growth at 10 µM (CAKI-1): 46.8%
